Experimental data: the EternaBench riboswitch data

System: MS2 coat protein
Assay: apparent Kd, MS2 coat protein; higher = weaker binding; RNA-MaP array; FMN 200 µM where present
Outline: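 The apparent Kd comes from binding curves fitted cluster by cluster, filtered, and summarised as a median. Those curves followed SNAP-549-labelled MS2 coat protein from 0.7 or 1.5 nM, doubling to 3 µM, on Illumina sequencing-chip clusters where stalled E. coli RNA polymerase had transcribed the designs, without and then with constant ligand. The buffer was 100 mM Tris-HCl pH 7.5, 80 mM KCl, 4 mM MgCl2, BSA, DTT, yeast tRNA and Tween-20, and green signal was normalised to red-channel RNA signal and control-cluster median Fmax.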

[1] = designed as: OFF switch for flavin mononucleotide, no ligand
[2] = ligand present: flavin mononucleotide, designed as: OFF switch for flavin mononucleotide
[3] = designed as: ON switch for flavin mononucleotide, no ligand
[4] = ligand present: flavin mononucleotide, designed as: ON switch for flavin mononucleotide

CGUGUUGACGAAGGAUAUGGAUACAUGAGGAUCACCCAUGUAUAUUUUGUGAUCAAGUUUAAGAUCCAGAAGGUCGUUGACACG
apparent Kd [1]: 77.6 nM
apparent Kd [2]: 131 nM

GCCGGAGCAGGAUAUCUAAUAUAUCACAUGAGGAUCACCCAUGUCCAGCGAAAGCUGGAGGGAGAAGGGCUCUGGC
apparent Kd [1]: 164 nM
apparent Kd [2]: 44.4 nM

AGACGCAUGCAGAAGGACGACAUGAGGAUCACCCAUGUGGUCGGUAGGGUCGUAGGAUAUGCAAGGCGUUGCGAGCCAACUGUG
apparent Kd [1]: 118 nM
apparent Kd [2]: 26.9 nM

GGUUGUGUGUAAGGAUAUGCAUCACUGAGAAAUUUAGUGAGGAAGAUCACAUGAGGAUCACCCAUGUAGAAGGUACACACGUGG
apparent Kd [1]: 10.7 nM
apparent Kd [2]: 50.1 nM

CUACAUGAGGAUCACCCAUGUGCACACCGGAUCGGUAUGCGCAGAAGGGCCAUGGAGAAAGCCAGGCAGGAUAUGCAAAGGGCU
apparent Kd [3]: 258 nM
apparent Kd [4]: 176 nM

GAGUGGAAGGCCGCUACAUGAGGAUCACCCAUGUGCUAAGCACAGGAUAUCGCGCUGGCCCGGCGCGAGAAGGGUGACGGCCUU
apparent Kd [3]: 737 nM
apparent Kd [4]: 283 nM

GUGCGGUAGGAGAAGGACGGAGGCUUCAUUACAUACAUGAGGAUCACCCAUGUAGGAUAUCCUACCUCACGCGGCCUCCUUCUG
apparent Kd [1]: 6.52 nM
apparent Kd [2]: 7.65 nM

UUUAUUAAUUAGAAGGCAUGAUGAAUUACAAUAGACAUGAGGAUCACCCAUGUGUAUUCAUGUCAUGAGGAUAUAGUCAUAUAU
apparent Kd [3]: 10.3 nM
apparent Kd [4]: 7.27 nM

CCUCUACAUGAGGAUCACCCAUGUGAGGAUAUGCGAGGCGCACUCGAUGAGCGCGCCGGUAGAAGGCAUGUGGU
apparent Kd [1]: 24 nM
apparent Kd [2]: 55 nM

GCGGGUCCGGAGAAGGGUACCGUGGGUAUGAUACAUGAGGAUCACCCAUGUACAGGAUAUCCGGCAAAGAUGUGGCUAAGAGGG
apparent Kd [1]: 257 nM
apparent Kd [2]: 34.5 nM

AAAAAACAUGAGGAUCACCCAUGUGAGGAUAUCGAAAAGUCAAAGAAAAAGACGAAAACGAGAAGGCGCAAAAA
apparent Kd [1]: 49.6 nM
apparent Kd [2]: 45.5 nM

GCUUCACAUGAGGAUCACCCAUGUCUUCGGAGUCGAGGAUAUGGUAACUGUAAACAGUUGCCAGAAGGCGAGGAGC
apparent Kd [3]: 59.6 nM
apparent Kd [4]: 35.5 nM

GUCUCGUCAGGAUAUGACGCUACAUUUUCUUUUUAGAAGAGUCAGAAGGGACAUGAGGAUCACCCAUGUGAUUC
apparent Kd [1]: 430 nM
apparent Kd [2]: 596 nM

AACAGUACAGGAUAUACAUGAGGAUCACCCAUGUGAGAAUUAAGUGGCGAACCACAAAGUAGAAGGGUACUGGA
apparent Kd [1]: 59.6 nM
apparent Kd [2]: 197 nM

CCUUCACAUGAGGAUCACCCAUGUCCUAGUCCGUCAGGAUAUAGCCCGCAUCCGCUGUGGCUAGAAGGGACUGCUG
apparent Kd [3]: 141 nM
apparent Kd [4]: 235 nM

AGUUAUUCAGGAUAUGGUGUGUUAUACAUGAGGAUCACCCAUGUAGAUCCUGGUUAGGCCUCAGAAGGGAAUGUUC
apparent Kd [1]: 182 nM
apparent Kd [2]: 183 nM

UUUAAGUCAGGAUAUCGUUAAUUUAAUAAAUUAUUUUAAUUCGAGAAGGGACAUGAGGAUCACCCAUGUAAUUU
apparent Kd [1]: 33.2 nM
apparent Kd [2]: 48.6 nM

UUUUUGUGAGGAUAUCAGUAGUAAAUAAAUAAAAUUACUACUGAGAAGGCACAUGAGGAUCACCCAUGUUUUUU
apparent Kd [1]: 40.4 nM
apparent Kd [2]: 95.1 nM

UGAACUUCAGAGAAGGUCGGAUGGCAACGGUCCGAAGGAUAUCUGGAAACAUGAGGAUCACCCAUGUAACCGGGUGGAUGUCCU
apparent Kd [1]: 35 nM
apparent Kd [2]: 113 nM

UGUAUACAUGAGGAUCACCCAUGUAAGGAUAUGCUUUAUUAUUAUUAUUAUUAUUGUUGCAGAAGGUACAUUGU
apparent Kd [1]: 28.9 nM
apparent Kd [2]: 32.1 nM

CCUAGUUGGUAAGGAUAUCCUACACUGUUCUGACCCGUGCGAGCUACAUGAGGAUCACCCAUGUGGGAGAAGGUGCGUCAACGC
apparent Kd [1]: 18.2 nM
apparent Kd [2]: 17.9 nM

CGAGCUCGUGUGAGGAUAUACCUAUGGAUACAUAGGUAGAAGGCACAUGAGGAUCACCCAUGUCCUAGAGCUCG
apparent Kd [1]: 92 nM
apparent Kd [2]: 679 nM

AGCGUACAAGCUAACAUGAGGAUCACCCAUGUGGUCUCAUGCGAGGAUAUCGGGAAGGAGGAUUCCGAGAAGGUGCGGUGAGCC
apparent Kd [3]: 182 nM
apparent Kd [4]: 43.8 nM

AUACAUGAGGAUCACCCAUGUUACUUGGUCUUGAUAUUACGUAGAAGGAUGAUAUUAUUAUUAGCAUAGGAUAUACAAUUUGUA
apparent Kd [1]: 17 nM
apparent Kd [2]: 12.8 nM

GGAGGACAUGAGGAUCACCCAUGUGGAUGGGCGCUAGGAUAUGCGAGAGGAGGGAGUGGAGCAGAAGGAGUGGGUU
apparent Kd [3]: 65.6 nM
apparent Kd [4]: 57.5 nM

ACAACUAAGCAGAAGGCAGUCAUAGCAUUCGUCAUGUAGACAUGAGGAUCACCCAUGUAUAGUGCUGAGGAUAUGCUUGGUUAG
apparent Kd [1]: 11.3 nM
apparent Kd [2]: 9.47 nM

UCAUGAUAUGUAGGAUAUCACAAUAAUUGAUUAAUAUAUGAAUAUAGAAUUUGAGAAGGACAUUUACAUGAGGAUCACCCAUGU
apparent Kd [1]: 14.8 nM
apparent Kd [2]: 12.3 nM

AAGAAGUGAGGAUAUACAUGAACGAAAAAAAAAAAGAGCAUGUAGAAGGCACAUGAGGAUCACCCAUGUCAAAA
apparent Kd [1]: 28.5 nM
apparent Kd [2]: 27.3 nM

GAUGUUUGAGGAUAUACAUGAGGAUCACCCAUGUGUGUCCAUACGCGUGAGUCUUCGUGUAGAAGGCGGGCGUC
apparent Kd [1]: 14.1 nM
apparent Kd [2]: 15.5 nM

AGUGCCCGAGCAGGAUAUCAAUGGUGGUCUGUACGCUGUAAAUUCAACAUGAGGAUCACCCAUGUUGAGAAGGGUUACGGCGCA
apparent Kd [1]: 8.86 nM
apparent Kd [2]: 23.9 nM

GUUGCGUUUGUGAGGAUAUGCUGGUCCUUGGUUCGGCAGAAGGCACAUGAGGAUCACCCAUGUGGUGUUGUUCC
apparent Kd [1]: 126 nM
apparent Kd [2]: 94.7 nM

AGACCAGUUCUAGGAUAUGUGUGACGUGAGUAAACAGAAGGAGAACAUGAGGAUCACCCAUGUGGGCCAAUCAUCCUCACGUGG
apparent Kd [1]: 44.9 nM
apparent Kd [2]: 371 nM

AUGUUGCGAGGAUAUAUUUAAUGGAUGAUAUUUAUUAGGGAACAUGAGGAUCACCCAUGUAGAAGGUGCAUAAC
apparent Kd [1]: 63.7 nM
apparent Kd [2]: 87 nM

AAGAAACAUGAGGAUCACCCAUGUGUAAAUAUGGGAGGAUAUACAAGGACGUAAGUCAAGGUAGAAGGCCUAAGAA
apparent Kd [3]: 172 nM
apparent Kd [4]: 32.7 nM

CCAGCGUAUGUGAGGAUAUGCUGGUCCUUGGAUCAGCAGAAGGCACAUGAGGAUCACCCAUGUGGAGACGUUGG
apparent Kd [1]: 21.8 nM
apparent Kd [2]: 102 nM

AUAAUGUAAGGAUAUCAGUCGACUAGCUUCGGCUAGUCGACUGAGAAGGUACAUGAGGAUCACCCAUGUGUUUC
apparent Kd [1]: 37.7 nM
apparent Kd [2]: 209 nM

CAUAAGUCAGAGAAGGCGUACAUGCCCAGACUGUGACGGAUGACGACAUGAGGAUCACCCAUGUACGAGGAUAUCUGAGCAAUC
apparent Kd [1]: 22.9 nM
apparent Kd [2]: 168 nM

GUAGCUAUCGGAGGAUAUUCAUACCGAAAACGGACAUGAGGAUCACCCAUGUGGCGAAAGUCUUGGGAGAAGGCCGAUAGCUAC
apparent Kd [3]: 39.2 nM
apparent Kd [4]: 7.62 nM

UUCUUGUGAGGAUAUCAGUAGUAAAUAAAUAAAAUUACUACUGAGAAGGCACAUGAGGAUCACCCAUGUUCCUU
apparent Kd [1]: 14.6 nM
apparent Kd [2]: 32.9 nM

AGGAAGUAAAGAGACAUGAGGAUCACCCAUGUGACUGCAUCACAGGAUAUGUCGAGCGAAGCACAACAGAAGGGUGAUCAGGGC
apparent Kd [3]: 65.2 nM
apparent Kd [4]: 120 nM

CGAGUUUUUGAGAAGGCAUAUUAUAAUAGUGUCCAUGUUUACAUGAGGAUCACCCAUGUUUAGUAUGAGGAUAUCAGUAUGUCG
apparent Kd [1]: 8.01 nM
apparent Kd [2]: 11.1 nM

GGUGUCAUCGAGAAGGCCUCAACAUGAGGAUCACCCAUGUUGUAAUAUGGGAGGAUAUCGAUGAUACAGCUACGUUUCGUAGCG
apparent Kd [3]: 19.9 nM
apparent Kd [4]: 6.57 nM

AGCGGCGCAGACCACCGCAAAACCAGAAGGACAUGAGGAUCACCCAUGUAACAAAACAGGGCGAUGUAGGAUAUGGCAAACCCA
apparent Kd [1]: 16.3 nM
apparent Kd [2]: 18.8 nM

GCACAUGAGGAUCACCCAUGUGGUCCAGAAGGCCAGAGGGCUUGCUUUUCGCAGGCCUUUCAAAUGGAGGAUAUGGAGGGUUCU
apparent Kd [3]: 207 nM
apparent Kd [4]: 42.7 nM

CGGAACAUGAGGAUCACCCAUGUAGCUACUUAAAGGUGCUACAGAAGGGACAUUGCGCGUCAUGGUCAGGAUAUGUAGGGCUGA
apparent Kd [3]: 379 nM
apparent Kd [4]: 108 nM

UGUCGGAGCAGAGGAUAUUACAUGAGGAUCACCCAUGUAUGAACCAAAAGCUGGAAACAGCAAUGUAAGAAGGCUGCUCCGACA
apparent Kd [1]: 11.8 nM
apparent Kd [2]: 123 nM

GUCAGCUCGUGAGGAUAUACAACACUGCUUCGGCAGUGUAUUAAGUUCACAUGAGGAUCACCCAUGUAGAAGGCACGAGCUGAU
apparent Kd [1]: 5.56 nM
apparent Kd [2]: 6.8 nM

CUUCAGUGAGGAUAUACAUAACGGGACGUUAAUAUCGUUAGGUAGAAGGCACAUGAGGAUCACCCAUGUUUAAA
apparent Kd [1]: 92 nM
apparent Kd [2]: 66 nM

UUAGCAACAUGAGGAUCACCCAUGUAGGAUAUCGCUAUUGUAAUCAUGAAACAUGAUUACAAUAGCGAGAAGGACAUAUGCUGG
apparent Kd [1]: 22.4 nM
apparent Kd [2]: 19.5 nM

CCGAUGUAAGGAUAUCGUGCAAGUUUCAAAAGAGGCUUGUGCGAGAAGGUACAUGAGGAUCACCCAUGUAGGUU
apparent Kd [1]: 95.4 nM
apparent Kd [2]: 345 nM

UUAGAAAGGUUAGGAUAUUAAUUAUUGUAUAGUAUGAUCUACAUGAGGAUCACCCAUGUUAAAUAUAAGAAGGAACGUUAGAUU
apparent Kd [1]: 57.1 nM
apparent Kd [2]: 54.8 nM

GGAGCACACAUUAACAUGAGGAUCACCCAUGUCAAAAGACAUGAGGAUAUGGAUCCGAAAAGGAUCCAGAAGGCAUGGUUCUCC
apparent Kd [3]: 365 nM
apparent Kd [4]: 19.6 nM

AGCCCUAAUGUCAGGAUAUGCAUCCUUAAUGGACGGCAGAAGGGACAUGAGGAUCACCCAUGUAAAUAGAAAUU
apparent Kd [1]: 34.8 nM
apparent Kd [2]: 146 nM

AAUGAAACUUAGAAGGCCUACAUGAGGAUCACCCAUGUGGCUUUAAGUGUAGGAGGAUAUGAGGAUGCGGGCAGGAACCCACGC
apparent Kd [1]: 6.17 nM
apparent Kd [2]: 11.6 nM

AUGGUGACGUAGAAGGGUGACAUGAGGAUCACCCAUGUGCCGAUAUUUUUCGAAAUAUGUCGGCCACAGGAUAUACGUGCCAUC
apparent Kd [3]: 68.7 nM
apparent Kd [4]: 136 nM
